Data: ChEMBL document CHEMBL2406980, “Non hemolytic short peptidomimetics as a new class of potent and broad-spectrum antimicrobial agents” (Bioorg Med Chem Lett, 2013)
Converted amounts (≈) assume the structure as drawn. The source made the active and inactive calls. No cut-off for these calls is given here. Where a SMILES comes first, the peptide text is derived from it.

Legend:
Staphylococcus aureus [1] = assay: Antibacterial activity against Staphylococcus aureus KCTC 1621 assessed as obvious disruption of cellular structure at 10 X MIC after 1 hr by transmission electron microscopic analysis; assay type: functional, organism-based
Summary of the method: (§1)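 Peptide-treated E. coli and S. aureus are negatively stained and examined by transmission electron microscopy for cell rupture and release of internal material. Comparisons are made with untreated cells, with LL-37 as a positive lysis control.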

Escherichia coli [2] = assay: Antibacterial activity against Escherichia coli KCTC 1682 assessed as obvious disruption of cellular structure at 10 X MIC after 1 hr by transmission electron microscopic analysis; assay type: functional, organism-based; summary of the method: as §1
Staphylococcus aureus [3] = assay: Antibacterial activity against methicillin-resistant Staphylococcus aureus CCARM 3095 assessed as growth inhibition after 18 to 20 hrs by broth microdilution method; assay type: functional
Staphylococcus aureus [4] = assay: Antibacterial activity against methicillin-resistant Staphylococcus aureus CCARM 3090 assessed as growth inhibition after 18 to 20 hrs by broth microdilution method; assay type: functional
[5] = Hemolytic activity in human RBC after 1 hr; assay type: ADME, cell-based; details: erythrocyte
Summary of the method: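 Human erythrocytes are exposed to peptide, and HC10 is taken as the peptide concentration producing 10% hemolysis. If no hemolysis is detected at the top concentration tested, twice that maximum is used for the therapeutic index.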

Staphylococcus aureus [6] = assay: Antibacterial activity against methicillin-resistant Staphylococcus aureus CCARM 3089 assessed as growth inhibition after 18 to 20 hrs by broth microdilution method; assay type: functional
Staphylococcus aureus [7] = assay: Antibacterial activity against Staphylococcus aureus KCTC 1621 assessed as growth inhibition after 18 to 20 hrs by broth microdilution method; assay type: functional
Summary of the method: (§2)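 MIC by broth microdilution against a four-strain panel: E. coli and P. aeruginosa (Gram-negative), S. epidermidis and S. aureus (Gram-positive). Values are given in mass and molar units. Where no activity occurs at the top concentration, twice that maximum is used in the geometric-mean MIC calculation.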

[8] = test system: Staphylococcus epidermidis; assay: Antibacterial activity against Staphylococcus epidermidis KCTC 1917 assessed as growth inhibition after 18 to 20 hrs by broth microdilution method; assay type: functional; summary of the method: as §2
Pseudomonas aeruginosa = assay: Antibacterial activity against Pseudomonas aeruginosa KCTC 1637 assessed as growth inhibition after 18 to 20 hrs by broth microdilution method; assay type: functional; summary of the method: as §2
Escherichia coli [9] = assay: Antibacterial activity against Escherichia coli KCTC 1682 assessed as growth inhibition after 18 to 20 hrs by broth microdilution method; assay type: functional; summary of the method: as §2
Staphylococcus aureus [10] = assay: Antibacterial activity against Staphylococcus aureus KCTC 1621 assessed as growth inhibition at 50 ug/ml preincubated with trypsin for 1 hr followed by 18 to 20 hrs incubation in bacterial culture by broth microdilution method; assay type: functional, organism-based
Summary of the method: (§3)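 Peptides are pretreated with trypsin, then residual antibacterial activity is measured by broth microdilution. Remaining intact peptide at each degradation time is followed separately by analytical RP-HPLC after trypsin treatment.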

Escherichia coli [11] = assay: Antibacterial activity against Escherichia coli KCTC 1682 assessed as growth inhibition at 50 ug/ml preincubated with trypsin for 1 hr followed by 18 to 20 hrs incubation in bacterial culture by broth microdilution method; assay type: functional, organism-based; summary of the method: as §3

Compound | Activity (Staphylococcus aureus [1]) | Activity (Escherichia coli [2]) | MIC (Staphylococcus aureus [3]) [µM] | MIC (Staphylococcus aureus [4]) [µM] | HC10 [5] [µM] | MIC (Staphylococcus aureus [6]) [µM] | MIC (Staphylococcus aureus [7]) [µM] | MIC [8] [µM] | MIC (Pseudomonas aeruginosa) [µM] | MIC (Escherichia coli [9]) [µM] | growth inhibition (GI) (Staphylococcus aureus [10]) | growth inhibition (GI) (Escherichia coli [11])
CC[C@H](C)[C@H](NC(=O)[C@H](CCCCN)NC(=O)[C@H](CCC(=O)O)NC(=O)[C@H](CCCCN)NC(=O)[C@H](CO)NC(=O)[C@H](CCCCN)NC(=O)[C@H](CCCNC(=N)N)NC(=O)[C@H](Cc1ccccc1)NC(=O)[C@H](Cc1ccccc1)NC(=O)[C@H](CC(=O)O)NC(=O)CNC(=O)[C@H](CC(C)C)NC(=O)[C@@H](N)CC(C)C)C(=O)NCC(=O)N[C@@H](CCCCN)C(=O)N[C@@H](CCC(=O)O)C(=O)N[C@@H](Cc1ccccc1)C(=O)N[C@@H](CCCCN)C(=O)N[C@@H](CCCNC(=N)N)C(=O)N[C@H](C(=O)N[C@H](C(=O)N[C@@H](CCC(N)=O)C(=O)N[C@@H](CCCNC(=N)N)C(=O)N[C@H](C(=O)N[C@@H](CCCCN)C(=O)N[C@@H](CC(=O)O)C(=O)N[C@@H](Cc1ccccc1)C(=O)N[C@@H](CC(C)C)C(=O)N[C@@H](CCCNC(=N)N)C(=O)N[C@@H](CC(N)=O)C(=O)N[C@@H](CC(C)C)C(=O)N[C@H](C(=O)N1CCC[C@H]1C(=O)N[C@@H](CCCNC(=N)N)C(=O)N[C@H](C(=O)N[C@@H](CCC(=O)O)C(=O)N[C@@H](CO)C(=O)O)[C@@H](C)O)C(C)C)[C@@H](C)CC)C(C)C)[C@@H](C)CC [CATHELICIDIN] | Active | Active | > 7.1 | > 7.1 | 36.7 | > 7.1 | 3.6 (≈ 16.2 µg/mL) | 14.2 (≈ 63.8 µg/mL) | 7.1 (≈ 31.9 µg/mL) | 7.1 (≈ 31.9 µg/mL) |  | 
N=C(N)NCCC[C@H](NC(=O)[C@H](Cc1c[n+](CCCC2CCCCC2)cn1CCCC1CCCCC1)NC(=O)[C@@H](N)CCCNC(=N)N)C(N)=O | Active | Active | 5.2 | 5.2 | > 357.8 | 5.2 | 5.6 | 5.6 | 11.2 | 5.6 | Active | Active
N=C(N)NCCC[C@H](NC(=O)[C@@H](N)CCCNC(=N)N)C(=O)N[C@@H](Cc1c[n+](CCCC2CCCCC2)cn1CCCC1CCCCC1)C(N)=O |  |  | 5.6 | 11.2 | > 358 | 5.6 | 5.6 | 5.6 | 11.2 | 5.6 | Active | Active
N=C(N)NCCC[C@H](NC(=O)[C@H](Cc1c[nH]c2ccccc12)NC(=O)[C@H](CCCNC(=N)N)NC(=O)[C@@H](N)Cc1c[nH]c2ccccc12)C(N)=O (H-WRWR-NH2) |  |  |  |  | > 364.5 |  |  |  |  |  |  | 
NC(=O)[C@H](CCCN=C(N)N)NC(=O)[C@H](Cc1c[nH]c2ccccc12)NC(=O)[C@H](CCCN=C(N)N)NC(=O)[C@@H](N)Cc1c[nH]c2ccccc12 (H-WRWR-NH2) |  |  |  |  |  |  | 45.6 (≈ 32 µg/mL) | 11.4 (≈ 8 µg/mL) | 45.6 (≈ 32 µg/mL) | 45.6 (≈ 32 µg/mL) |  | 
H-WRWRWR-NH2 [listing 1 of 2 here] |  |  |  |  | > 245.2 |  |  |  |  |  |  | 
N=C(N)NCCC[C@H](NC(=O)[C@H](Cc1cncn1CCCC1CCCCC1)NC(=O)[C@@H](N)CCCNC(=N)N)C(N)=O |  |  | 54.1 (≈ 32 µg/mL) | > 54.1 | > 432.9 | 54.1 (≈ 32 µg/mL) | 13.5 (≈ 7.98 µg/mL) | 13.5 (≈ 7.98 µg/mL) | 108 (≈ 63.9 µg/mL) | 108 (≈ 63.9 µg/mL) | inactive | inactive
CC[C@H](C)[C@H](NC(=O)CN)C(=O)NCC(=O)N[C@@H](C)C(=O)N[C@H](C(=O)N[C@@H](CC(C)C)C(=O)N[C@@H](CCCCN)C(=O)N[C@H](C(=O)N[C@@H](CC(C)C)C(=O)N[C@H](C(=O)N[C@H](C(=O)NCC(=O)N[C@@H](CC(C)C)C(=O)N1CCC[C@H]1C(=O)N[C@@H](C)C(=O)N[C@@H](CC(C)C)C(=O)N[C@H](C(=O)N[C@@H](CO)C(=O)N[C@@H](Cc1c[nH]c2ccccc12)C(=O)N[C@H](C(=O)N[C@@H](CCCCN)C(=O)N[C@@H](CCCNC(=N)N)C(=O)N[C@@H](CCCCN)C(=O)N[C@@H](CCCNC(=N)N)C(=O)N[C@@H](CCC(N)=O)C(=O)N[C@@H](CCC(N)=O)C(N)=O)[C@@H](C)CC)[C@@H](C)CC)[C@@H](C)O)[C@@H](C)O)C(C)C)C(C)C |  |  |  |  |  |  |  |  |  |  | inactive | inactive
NC(=O)[C@H](CCCN=C(N)N)NC(=O)[C@H](Cc1c[nH]c2ccccc12)NC(=O)[C@@H](N)CCCN=C(N)N (H-Arg-Trp-Arg-NH2) |  |  |  |  | > 495.8 |  | > 124 | > 124 | > 124 | > 124 |  | 
N=C(N)NCCC[C@H](NC(=O)[C@@H](N)Cc1c[n+](CCCC2CCCCC2)cn1CCCC1CCCCC1)C(N)=O |  |  | 14.3 | 28.6 | > 457.6 | 14.3 | 14.3 | 14.3 | 57.2 | > 114 | Active | Active
N=C(N)NCCC[C@H](NC(=O)[C@H](CCCNC(=N)N)NC(=O)[C@@H](N)Cc1c[n+](CCCC2CCCCC2)cn1CCCC1CCCCC1)C(N)=O | Active | Active | 5.6 | 5.6 | > 357.7 | 5.6 | 2.8 | 2.8 | 11.2 | 5.6 | Active | Active
H-WRWRWR-NH2 [listing 2 of 2 here] |  |  |  |  |  |  | 7.7 | 7.7 | 15.3 | 3.8 |  | 
